Data from paper PMC3115796 (The Journal of Cell Biology, 2011).

B1: GFP–CLIP-170-N: amino acids 4–309 of the rat CLIP-170 (protein)
chain: LKPSGLKAPTKILKPGSTALKTPAAAAAPLEKTVPSEKASGPPSSETQEEFVDDFRVGERVWVNGNKPGFIQFLGETQFAPGQWAGIVLDEPIGKNDGSVAGVRYFQCEPLKGIFTRPSKLTRKVQAEDEANGLQTAHARAASPLSTAAATMVSSSPATPSNIPQKPSQPVAKETSATPQISNLTKTASESISNLSEAGSVKKGERELKIGDRVLVGGTKAGVVRFLGETDFAKGEWCGVELDEPLGKNDGAVAGTRYFQCQPKYGLFAPVHKVTKIGFPSTTPAKAKAAAVRRVMATTPASLKRS
modifications: left off: GFP, end not stated, kept
B2: GFP-SLAIN1: GFP-tagged SLAIN1 (protein)
chain: MMAEQVKCASPVAASGAGPGPVVNAELEVKKLQELVRKLEKQNEQLRSRAASAAAAPHLLLLQPPPPSAPPPAGACSPLATHRAPASTTSPGPGALGPAFPGTYCLPSPAPSLLCSLQPADAPFVYSKPAAGFFGGGGSPEPGTAGTPPGEAATPPLPPPTLLDEVEPLDLESLAAWSEEDDYTWLYVGSSKTFTSPEKSPSPLQWCRHVLDNPTPEMEAARRSLRFRLEQGYTSRGSPLSPQSSIDSELSTSELEDDSISMGYKLQDLTDVQIMARLQEESLRQDYASTSASVSRNSSSVSLSSGKKGTCSDQEYDRYSLEDEEEFDHLPPPQPRLPRCSPFQRGIPHSQTFSSIRDCRRSPSTQYFPSNNFQQPQYYPPQAQTADQQPNRTNGDKLRRSMPNLARMPSTAAASSNLSSPVTVRSSQSFDSSLHGAGSGVSRVPSCIPSPGQIQHRVHSVGHFPVPIRQPLKATAYVSPTVQGSSSSGSSGSSGGSGSGMPLSNGTQLYSTTGIPTPNKAAASGILGRSALPRPSLAINGSNLPRSKIAQPVRSFLQPPKPLSSLSTLRDGNWRDGCY
modifications: left off: GFP, end not stated, kept

Key:
[1] = test system: SLAIN2 C terminus / full-length CLIP-170; test: GST-SLAIN2 pull-down of CLIPs and full-length CLIP-170; assay type: binding
[2] = test system: MT plus ends in HeLa cells; test: MT plus end tracking, live-cell imaging; assay type: cell-based; conditions: live or fixed cells
Procedure, shortened: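 HeLa cells were grown in 45% DME, 45% Ham's F10 and 10% fetal calf serum. Live imaging used TIRF/widefield at 37°C in a stage-top incubator in culture medium (100× 1.49 NA objective, EMCCD, 0.065 µm/pixel). For fixed cells, −20°C methanol was applied for 15 min, with a 15-min 4% PFA postfix for SLAIN1/2 and EB1 staining, followed by immunofluorescence on a widefield microscope.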

Molecule | association with SLAIN2 C terminus [1] | MT plus end tracking / localization (in words) [2]
B1 | associated with the SLAIN2 C terminus | 
B2 |  | colocalized with EB-positive MT ends
